Tn6 DDE FP = inhibitors of Tn6 peptide binding to fibrin DD(E), primary screen, biochemical, fluorescence polarization, human fibrin, Tn6 probe | Fibrinogen beta chain (Homo sapiens), P02675 | Fibrin DD(E) TRITC-Tn6 fluorescence polarization displacement | inhibition, % at 8.3 µM | hit rate 0.21% among 370,000 | AID 720509, 2013;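 active = inhibition above a per-campaign cutoff: mean of compounds within control limits plus 3 SD, cut at about 15% in these data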;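 note: 0% = median of all compound wells on the plate and 100% = blocking peptide control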
SIAE primary = human SIAE inhibitors, primary screen, biochemical, fluorescence polarization, FP-Rh probe, 1536-well HTS; hit rate 0.69% among 370,000; inhibition, % at 9.66 µM; Sialate O-acetylesterase (Homo sapiens), Q9HAT2; SIAE FP-Rh probe binding;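 active = inhibition above a cutoff: mean of compounds within the control limits plus 3 SD of those, cut at about 17% in these data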;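 note: 0% = plate median of compound wells and 100% = probe without SIAE protein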
Tn7 DDE FP = inhibitors of Tn7 peptide binding to fibrin DD(E), primary screen, biochemical, fluorescence polarization, human fibrin, Tn7 probe. Fibrinogen beta chain (Homo sapiens), P02675. FP displacement of FITC-Tn7 peptide from fibrin DD(E); 0% = median of compound wells per plate. inhibition, % at 8.3 µM. hit rate 0.13% among 370,000. AID 720508, 2013;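 active = inhibition above the mean of compounds falling within the control limits plus 3 SD of them, cut at about 14% in these data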;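 note: 0% = plate median of compound wells and 100% = 10 µM Aha-Tn7 peptide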
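system = human fibrin DD(E) protein | quantity = DD(E) 2 µM final | medium = Tris/NaCl/CaCl2 buffer, pH 7.8 | also added = labelled Tn7 tracer, 0.1 µM | compound dosing = single point at 8.3 µM | timing = compound with protein 10 min, then 3 h after probe, room temperature | signal = FP measurement | benchmarks = Aha-Tn7 high control | repeats = one replicate per compound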
TCR CD3 inh = inhibitors of human TCR-CD3 interaction, primary screen, biochemical, fluorescence, TAMRA-labeled TCR probe; T-cell receptor (TCR); AID 651800, 2012; inhibition, % at 9.4 µM; hit rate 0.37% among 360,000; in the data active = inhibition above about 19%;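 note: recombinant mutant TCR 2C K166C tagged with TAMRA read by polarization; 0% = receptor in buffer alone and 100% = receptor with positive control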
mABHD4 FP = ABHD4 inhibitors, primary screen, biochemical, fluorescence polarization, mouse; (Lyso)-N-acylphosphatidylethanolamine lipase (Mus musculus), Q8VD66; purified mABHD4, FP-Rh probe fluorescence polarization; inhibition, % at 8.92 µM; hit rate 0.54% among 370,000;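 active = inhibition exceeding the mean over every tested compound plus 3 SD, cut at about 30% in these data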;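 note: 0% = plate median of compound wells and 100% = S159A mutant with DMSO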
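Assay system: mABHD4 protein; medium: HEPES pH 7.0, NaCl, Pluronic buffer; dosing: 8.92 µM, single dose; schedule: 45 min + 60 min at 25 °C; signal: FP readout, ex 525 nm / em 598 nm; read-out: normalized percent inhibition of probe labeling; repeats: single replicate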
HTRA1 inhibitor = HTRA1 serine protease inhibitors, primary screen, biochemical, fluorescence polarization, HTS; recombinant HTRA1, FP-rhodamine activity-based probe; inhibition, % at 5.96 µM; hit rate 0.5% among 340,000; AID 504803, 2011; in the data active = inhibition above about 36%;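 note: 0% = enzyme with DMSO and 100% = wells lacking enzyme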
Target sequence (Q92743 whole entry, looked up): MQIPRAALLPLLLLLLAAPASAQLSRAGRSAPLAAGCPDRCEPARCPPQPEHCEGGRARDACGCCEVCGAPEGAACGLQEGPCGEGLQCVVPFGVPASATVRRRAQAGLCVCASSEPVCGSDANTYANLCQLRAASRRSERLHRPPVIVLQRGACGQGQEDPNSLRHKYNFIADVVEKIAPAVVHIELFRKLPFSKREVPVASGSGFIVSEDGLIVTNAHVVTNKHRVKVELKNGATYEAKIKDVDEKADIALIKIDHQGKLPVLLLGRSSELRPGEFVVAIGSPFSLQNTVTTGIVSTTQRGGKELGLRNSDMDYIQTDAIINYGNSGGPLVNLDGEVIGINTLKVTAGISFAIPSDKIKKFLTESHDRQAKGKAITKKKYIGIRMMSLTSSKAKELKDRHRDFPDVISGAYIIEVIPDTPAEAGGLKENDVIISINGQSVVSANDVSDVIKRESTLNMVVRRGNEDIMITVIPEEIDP
SIAE confirm = human SIAE inhibitors, retest, confirmation, biochemical, fluorescence polarization, FP-Rh probe, triplicate | hit rate 13% among 2,300 | inhibition, % at 9.66 µM | shares compounds with SIAE primary | SIAE FP-Rh activity-based probe;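 active = mean inhibition of the replicates above the hit cutoff set in the primary screen, cut at about 17% in these data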;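 note: 0% = SIAE with DMSO and probe and 100% = probe without SIAE; inhibitors lower polarization as more probe stays unbound to SIAE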
Starred values were filed as active, the others as inactive. Most compounds without a hit are left out; they make up all but 1.8% or so of the library.

For O=c1[nH]c2cc(Cl)ccc2n1C1CCN(Cc2ccc(-c3nc4ccc(F)cc4nc3-c3ccccc3)cc2)CC1 the results were Tn6 DDE FP 5, SIAE primary -16, Tn7 DDE FP 6, TCR CD3 inh 6 and mABHD4 FP -9.
COC(=O)C1C(c2ccc(F)cc2)CC2CCC1N2C (stereo not given) was read as Tn6 DDE FP -2, SIAE primary -5, Tn7 DDE FP -1, TCR CD3 inh -1 and mABHD4 FP 7.
CC(C)(C)NC(=S)N1CCn2cccc2C1c1cccnc1 (stereo not given) was read as Tn6 DDE FP -4, SIAE primary 21*, Tn7 DDE FP -10, TCR CD3 inh 1, mABHD4 FP 2, HTRA1 inhibitor 3 and SIAE confirm 2.
`CCN[C@@H](C)Cc1cccc(C(F)(F)F)c1` gave Tn6 DDE FP 0, SIAE primary 19*, Tn7 DDE FP 0, TCR CD3 inh 4, mABHD4 FP 5, HTRA1 inhibitor 2 and SIAE confirm 3.
`CCOc1cccc(OCC)c2c(C)[n+](CC3CCCO3)c(C)c1-2` (stereo not given) gave HTRA1 inhibitor 50*.
For Cc1ccc(/C=C2\C(=O)NC(=S)N(c3ccc(F)cc3)C2=O)s1 the results were Tn6 DDE FP 1, SIAE primary -33, Tn7 DDE FP 3, TCR CD3 inh -27, mABHD4 FP -8 and HTRA1 inhibitor -20.
COc1ccc2c(c1)c(C(=O)CN1CCC3(CC1)OCCO3)c(C)n2Cc1ccccc1 was read as Tn6 DDE FP 9, SIAE primary 68*, Tn7 DDE FP 0, TCR CD3 inh 4, mABHD4 FP 8, HTRA1 inhibitor -6 and SIAE confirm -2.
`CCOP(=O)(OCC)C(NC(=O)c1ccccc1)C(Cl)(Cl)Cl` (stereo not given) gave Tn6 DDE FP -3, SIAE primary 3, Tn7 DDE FP -6, TCR CD3 inh 0, mABHD4 FP -3 and HTRA1 inhibitor -2.
For N=c1c2c(-c3ccccc3)c(-c3ccccc3)n(Cc3ccccc3)c2ncn1C1CCC(O)CC1 (stereo not given) the results were Tn6 DDE FP -5, SIAE primary 17, Tn7 DDE FP -9 and mABHD4 FP 7.
Screening CN1C(=O)[C@@]23C[C@]4(c5c[nH]c6ccccc56)c5ccccc5N(S(=O)(=O)c5ccccc5)[C@@H]4N2C(=O)[C@@H]1SS3 returned Tn6 DDE FP -3, SIAE primary 3, Tn7 DDE FP 2 and mABHD4 FP -5.
Nc1ccc(S(=O)(=O)N2CC3CC(C2)c2cccc(=O)n2C3)cc1 (stereo not given) was read as Tn6 DDE FP -3, SIAE primary 17*, Tn7 DDE FP 0, TCR CD3 inh 6, mABHD4 FP 3, HTRA1 inhibitor -2 and SIAE confirm 5.
COc1ccc2nc(-c3ccc(CN4CCC(n5nnc6ccccc65)CC4)cc3)c(-c3ccccc3)nc2c1 was read as Tn6 DDE FP -5, SIAE primary -10, Tn7 DDE FP -1, TCR CD3 inh -8 and mABHD4 FP -12.
Screening c1cncc(-c2ccc3n2Cc2cnnn2-c2ccccc2-3)c1 returned Tn6 DDE FP 5, SIAE primary -2, Tn7 DDE FP -8 and mABHD4 FP 4.
For CCCOP(=O)(OCCC)C(NC(=O)c1cc(OC)c(OC)c(OC)c1)c1ccccc1 (stereo not given) the results were Tn6 DDE FP 7, SIAE primary 17*, Tn7 DDE FP 0, TCR CD3 inh 3, mABHD4 FP 3, HTRA1 inhibitor 0 and SIAE confirm 1.

Bioassay records (PubChem)
